Data reported in ChEMBL document CHEMBL1124914, “Novel inhibitors of human renin. Cyclic peptides based on the tetrapeptide sequence Glu-D-Phe-Lys-D-Trp” (J Med Chem, 1990).
Activity calls are given as the source filed them. The calls are words filed in the database; no cut-off is given here.

How the values were obtained:
Renin (Homo sapiens) [1] = target: T1, Renin (Homo sapiens) (UniProt P00797); assay: Tested for inhibition against human renin at a concentration of 100 uM
T1 sequence (whole entry): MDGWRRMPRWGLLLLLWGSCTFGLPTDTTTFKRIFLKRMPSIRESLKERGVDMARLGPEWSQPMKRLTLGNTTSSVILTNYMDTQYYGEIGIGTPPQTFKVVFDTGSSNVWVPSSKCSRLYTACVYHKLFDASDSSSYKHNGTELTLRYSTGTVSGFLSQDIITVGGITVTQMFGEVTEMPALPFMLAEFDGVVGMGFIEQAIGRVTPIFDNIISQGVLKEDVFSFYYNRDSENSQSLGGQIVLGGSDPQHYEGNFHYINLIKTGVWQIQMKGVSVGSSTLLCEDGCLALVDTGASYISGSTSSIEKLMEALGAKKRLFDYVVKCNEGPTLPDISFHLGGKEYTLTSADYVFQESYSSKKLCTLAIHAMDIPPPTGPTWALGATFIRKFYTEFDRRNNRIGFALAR
Method in brief: (§1)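 Partially purified human renal renin with human angiotensinogen partially purified from volunteer plasma (ammonium sulfate fractionation, DEAE-Sephacel). Final mix: 50 mM phosphate pH 7.0, 3 mM EDTA, 3 mM 8-hydroxyquinoline, 0.5 mM PMSF, 0.1% azide, 0.1% BSA, 1% DMSO. […] Incubation 120 min at 30 °C, stopped on ice. Angiotensin I measured by radioimmunoassay; percent inhibition of vehicle control rate.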

Renin (Homo sapiens) [2] = target: T1, Renin (Homo sapiens); assay: Tested for inhibition against human renin at a concentration of 100 uM; Inactive; method in brief: as §1
Renin = target: T2, Renin (Homo sapiens, UniProt P00797); assay: Inhibitory activity against human renin
T2 sequence (P00797 whole entry): T1 sequence (whole entry)
Method in brief: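 Partially purified human renal renin with human angiotensinogen partially purified from volunteer plasma (ammonium sulfate fractionation, DEAE-Sephacel). Final mix: 50 mM phosphate pH 7.0, 3 mM EDTA, 3 mM 8-hydroxyquinoline, 0.5 mM PMSF, 0.1% azide, 0.1% BSA, 1% DMSO. Incubation 120 min at 30 °C, stopped on ice. Angiotensin I measured by radioimmunoassay; percent inhibition of vehicle control rate.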

Renin (Homo sapiens) [3] = target: T1, Renin (Homo sapiens); assay: Tested for inhibition against human renin at a concentration of 1 uM; method in brief: as §1
Renin (Homo sapiens) [4] = target: T1, Renin (Homo sapiens); assay: Tested for inhibition against human renin at a concentration of 10 uM; method in brief: as §1
Renin (Sus scrofa) = assay: Inhibitory activity against porcine renin
Renin (Homo sapiens) [5] = target: T1, Renin (Homo sapiens); assay: Ratio of inhibitory activity of porcine renin to that of human renin; details: Sus scrofa

Structure (SMILES): COC(=O)[C@H](CC(C)C)NC(=O)C(Cc1c[nH]c2ccccc12)NC(=O)[C@H](CCCN)N1C(=O)CC[C@H](NC(=O)OCc2ccccc2)C(=O)N[C@@H](Cc2ccccc2)C1=O (stereo in doubt)
- inhibition (Renin (Homo sapiens) [1]): 42%

Structure (SMILES): COC(=O)[C@H](CC(C)C)NC(=O)C(Cc1c[nH]c2ccccc12)NC(=O)[C@@H]1CCC(=O)N[C@H](CCCCNC(=O)OCc2ccccc2)C(=O)N[C@@H](Cc2ccccc2)C(=O)N1 (stereo in doubt)
- inhibition (Renin (Homo sapiens) [2]): inactive

Structure (SMILES): COC(=O)[C@H](CCSC)NC(=O)[C@H](CC(C)C)NC(=O)C(Cc1c[nH]c2ccccc12)NC(=O)[C@H](CS)NC(=O)[C@H](Cc1ccccc1)NC(=O)[C@H](CS)NC(=O)OC(C)(C)C (stereo in doubt)
- inhibition (Renin (Homo sapiens) [1]): 22%

Structure (SMILES): CC[C@@H](C)[C@H](NC(=O)C(Cc1c[nH]c2ccccc12)NC(=O)[C@H](CCCCN)N1C(=O)CC[C@@H](NC(=O)OCc2ccccc2)C(=O)N[C@H](Cc2ccccc2)C1=O)C(=O)NC (stereo in doubt)
- IC50 (Renin): 810 nM

Structure (SMILES): CC(=O)NCSC[C@H]1NC(=O)[C@H](Cc2ccccc2)NC(=O)CNC(=O)[C@@H](CC(C)C)NC(=O)C(Cc2c[nH]c3ccccc23)NC1=O (stereo in doubt)
- inhibition (Renin (Homo sapiens) [2]): inactive

Structure (SMILES): CC(C)C[C@H]1NC(=O)C(Cc2c[nH]c3ccccc23)NC(=O)[C@@H](CCCCN)N(C(=O)[C@H](Cc2ccccc2)NC(=O)OCc2ccccc2)C1=O (stereo in doubt)
- inhibition (Renin (Homo sapiens) [2]): inactive

Structure (SMILES): CC(C)CCNC(=O)C(Cc1c[nH]c2ccccc12)NC(=O)[C@H](CCCCN)N1C(=O)CC[C@@H](NC(C)C)C(=O)N[C@H](Cc2ccccc2)C1=O (stereo in doubt)
- inhibition (Renin (Homo sapiens) [1]): 93%
- inhibition (Renin (Homo sapiens) [3]): 30%

Structure (SMILES): COC(=O)[C@@H](NC(=O)C(Cc1c[nH]c2ccccc12)NC(=O)[C@H](CCCCN)N1C(=O)CC[C@@H](NC(=O)OCc2ccccc2)C(=O)N[C@H](Cc2ccccc2)C1=O)C1CCCCC1 (stereo in doubt)
- inhibition (Renin (Homo sapiens) [1]): 67%

Structure (SMILES): COC(=O)[C@@H]1CCCN1C(=O)[C@H](CC(C)C)NC(=O)C(Cc1c[nH]c2ccccc12)NC(=O)[C@H](CCCCN)N1C(=O)CC[C@@H](NC(=O)OCc2ccccc2)C(=O)N[C@H](Cc2ccccc2)C1=O (stereo in doubt)
- inhibition (Renin (Homo sapiens) [4]): 76%

Structure (SMILES): CC(C)CCNC(=O)C(Cc1c[nH]c2ccccc12)NC(=O)[C@H](CCCCN)N1C(=O)CC[C@@H](NCc2c[nH]c3ccccc23)C(=O)N[C@H](Cc2ccccc2)C1=O (stereo in doubt)
- IC50 (Renin): 1900 nM

Structure (SMILES): CCNC(=O)[C@H](CC(C)C)NC(=O)C(Cc1c[nH]c2ccccc12)NC(=O)[C@H](CCCCN)N1C(=O)CC[C@@H](NC(=O)OCc2ccccc2)C(=O)N[C@H](Cc2ccccc2)C1=O (stereo in doubt)
- IC50 (Renin): 850 nM

Structure (SMILES): CC(=O)NCSC[C@@H]1NC(=O)[C@@H](CC(C)C)NC(=O)C(Cc2c[nH]c3ccccc23)NC(=O)[C@@H](CSCNC(C)=O)NC(=O)[C@H](Cc2ccccc2)NC1=O (stereo in doubt)
- inhibition (Renin (Homo sapiens) [1]): 56%

Structure (SMILES): CC(=O)NCSC[C@H]1NC(=O)[C@H](Cc2ccccc2)NC(=O)[C@@H]2CCCN2C(=O)[C@@H](CC(C)C)NC(=O)C(Cc2c[nH]c3ccccc23)NC1=O (stereo in doubt)
- inhibition (Renin (Homo sapiens) [1]): 38%

Structure (SMILES): CC(C)CCNC(=O)C(Cc1c[nH]c2ccccc12)NC(=O)[C@H](CCCCN)N1C(=O)CC[C@@H](NC(=O)OC(C)(C)C)C(=O)N[C@H](Cc2ccccc2)C1=O (stereo in doubt)
- IC50 (Renin): 210 nM
- IC50 (Renin (Sus scrofa)): 8500 nM
- Ratio (Renin (Homo sapiens) [5]): 40.4

Structure (SMILES): COC(=O)C(Cc1c[nH]c2ccccc12)NC(=O)[C@H](CCCCN)N1C(=O)CC[C@@H](NC(=O)OCc2ccccc2)C(=O)N[C@H](Cc2ccccc2)C1=O (stereo in doubt)
- inhibition (Renin (Homo sapiens) [1]): 69.2%

Structure (SMILES): CC(C)C[C@H]1NC(=O)C(Cc2c[nH]c3ccccc23)NC(=O)[C@@H](CCCCN)N(C(=O)[C@@H](N)Cc2ccccc2)C1=O (stereo in doubt)
- inhibition (Renin (Homo sapiens) [2]): inactive

Structure (SMILES): COC(=O)[C@H](CC(C)C)NC(=O)C(Cc1c[nH]c2ccccc12)NC(=O)[C@@H](CCCN)N1C(=O)C[C@H](NC(=O)OCc2ccccc2)C(=O)N[C@H](Cc2ccccc2)C1=O (stereo in doubt)
- inhibition (Renin (Homo sapiens) [2]): inactive

Structure (SMILES): CNC(=O)[C@H](CC(C)C)NC(=O)C(Cc1c[nH]c2ccccc12)NC(=O)[C@H](CCCCN)N1C(=O)CC[C@@H](NC(=O)OCc2ccccc2)C(=O)N[C@H](Cc2ccccc2)C1=O (stereo in doubt)
- IC50 (Renin): 340 nM

Structure (SMILES): CC(C)CCNC(=O)C(Cc1c[nH]c2ccccc12)NC(=O)[C@H](CCCCN)N1C(=O)CC[C@@H](NCC(C)(C)C)C(=O)N[C@H](Cc2ccccc2)C1=O (stereo in doubt)
- IC50 (Renin): 63 nM
- IC50 (Renin (Sus scrofa)): 7100 nM
- Ratio (Renin (Homo sapiens) [5]): 113

Structure (SMILES): CCC(C)CN[C@@H]1CCC(=O)N([C@@H](CCCCN)C(=O)NC(Cc2c[nH]c3ccccc23)C(=O)NCCC(C)C)C(=O)[C@@H](Cc2ccccc2)NC1=O (stereo in doubt)
- IC50 (Renin): 130 nM

Structure (SMILES): CC(C)(C)CNC(=O)C(Cc1c[nH]c2ccccc12)NC(=O)[C@H](CCCCN)N1C(=O)CC[C@@H](NC(=O)OCc2ccccc2)C(=O)N[C@H](Cc2ccccc2)C1=O (stereo in doubt)
- IC50 (Renin): 1700 nM

Structure (SMILES): COC(=O)C(CCSC)NC(=O)[C@H](CC(C)C)NC(=O)C(Cc1c[nH]c2ccccc12)NC(=O)[C@H](CCCCN)N1C(=O)CC[C@@H](NC(=O)OCc2ccccc2)C(=O)N[C@H](Cc2ccccc2)C1=O (stereo in doubt)
- IC50 (Renin): 450 nM

Structure (SMILES): COC(=O)[C@@H](CCSC)NC(=O)[C@H](CC(C)C)NC(=O)C(Cc1c[nH]c2ccccc12)NC(=O)[C@H](CCCCN)N1C(=O)CC[C@@H](NC(=O)OCc2ccccc2)C(=O)N[C@H](Cc2ccccc2)C1=O (stereo in doubt)
- IC50 (Renin): 290 nM

Structure (SMILES): COC(=O)[C@H](CC(C)C)NC(=O)C(Cc1c[nH]c2ccccc12)NC(=O)[C@@H](CCCCN)N1C(=O)C[C@H](NC(=O)OCc2ccccc2)C(=O)N[C@H](Cc2ccccc2)C1=O (stereo in doubt)
- inhibition (Renin (Homo sapiens) [1]): 32%

Structure (SMILES): CCC(Cc1c[nH]c2ccccc12)NC(=O)[C@H](CCCCN)N1C(=O)CC[C@@H](NC(=O)OC(C)(C)C)C(=O)N[C@H](Cc2ccccc2)C1=O (some centres not stated)
- inhibition (Renin (Homo sapiens) [1]): 41%

Structure (SMILES): CC(C)(C)OC(=O)N[C@@H]1CCC(=O)N([C@@H](CCCCN)C(=O)NCCc2c[nH]c3ccccc23)C(=O)[C@@H](Cc2ccccc2)NC1=O
- inhibition (Renin (Homo sapiens) [1]): 79%

Structure (SMILES): CC(C)CCNC(=O)C(Cc1c[nH]c2ccccc12)NC(=O)[C@H](CCCCN)N1C(=O)CC[C@@H](NC(=O)COc2ccccc2)C(=O)N[C@H](Cc2ccccc2)C1=O (stereo in doubt)
- IC50 (Renin): 430 nM
- IC50 (Renin (Sus scrofa)): 8200 nM
- Ratio (Renin (Homo sapiens) [5]): 19.2

Structure (SMILES): COC(=O)[C@H](CCCCN)N1C(=O)CC[C@@H](NC(=O)OC(C)(C)C)C(=O)N[C@H](Cc2ccccc2)C1=O
- inhibition (Renin (Homo sapiens) [2]): inactive

Structure (SMILES): CC(=O)NCSC[C@H]1NC(=O)[C@H](Cc2ccccc2)NC(=O)CN(C)C(=O)[C@@H](CC(C)C)NC(=O)C(Cc2c[nH]c3ccccc23)NC1=O (stereo in doubt)
- inhibition (Renin (Homo sapiens) [2]): inactive

Structure (SMILES): CC(Cc1c[nH]c2ccccc12)NC(=O)[C@H](CCCCN)N1C(=O)CC[C@@H](NC(=O)OC(C)(C)C)C(=O)N[C@H](Cc2ccccc2)C1=O (some centres not stated)
- inhibition (Renin (Homo sapiens) [1]): 33%

Structure (SMILES): CC(C)(C)OC(=O)N[C@@H]1CCC(=O)N([C@@H](CCCCN)C(N)=O)C(=O)[C@@H](Cc2ccccc2)NC1=O
- inhibition (Renin (Homo sapiens) [2]): inactive

Structure (SMILES): COC(=O)[C@H](CC(C)C)NC(=O)C(Cc1c[nH]c2ccccc12)NC(=O)[C@H](CCCCN)N1C(=O)CSC[C@@H](NC(=O)OCc2ccccc2)C(=O)N[C@H](Cc2ccccc2)C1=O (stereo in doubt)
- inhibition (Renin (Homo sapiens) [1]): 53%

Structure (SMILES): CC(C)CCNC(=O)C(Cc1c[nH]c2ccccc12)NC(=O)[C@H](CCCCN)N1C(=O)CC[C@@H](N)C(=O)N[C@H](Cc2ccccc2)C1=O (stereo in doubt)
- IC50 (Renin): 710 nM
- IC50 (Renin (Sus scrofa)): 46000 nM
- Ratio (Renin (Homo sapiens) [5]): 64.7
